The nature of data set [1]: Dissociation constant (pKa). It counts as physicochemical. In short, it runs like this: (§1)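 pKa values measured in water at 25 °C by a previously published method.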
The target of data set [2] is Muscarinic acetylcholine receptor. Briefly: Inhibition of binding of radioactive N-propylbenzilycholine mustard ([3H]-PrBCM) to rat brain membranes. The class given is cell membranes, Membrane.
For data set [3] the target is unchanged. In words: In vitro antagonistic activity against peripheral Muscarinic acetylcholine receptor in guinea pig ileum as inhibition of acetylcholine induced muscle contraction. The class given is functional, tissue-based. The essentials:
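Guinea pigs were killed by a blow to the head and exsanguinated. A 30 mm ileum segment was held isotonically in Tyrode solution at 37 °C in an organ bath. IC50 was obtained by log probit analysis.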

Data set [4] can be described thus: pKa value is determined. The class given is physicochemical. In short, it runs like this: as §1

The term pKa denotes the pH at which an ionisable group is half protonated. Read a high pKa as a group that holds its proton tightly. As usually defined, the IC50 is the concentration that gives 50% inhibition. The compound `C=CCOc1noc2c1CNCC2.Cl` displayed a pKa in data set [1] of 7.5. In addition, in data set [2], the IC50 is 9.6 µM.

Compound `CCOc1noc2c1CN(C)CC2.Cl` gave a pKa in data set [1] of 6.6. Further, in data set [2], the IC50 is 2.4 µM.

`COc1noc2c1CN(C)CC2.Cl`: in data set [1], the pKa was determined as 6.6. For the same compound, the IC50 in data set [2] was 27 µM.

For the compound `C/C=C/COc1noc2c1CNCC2.Cl`, the IC50 in data set [3] is greater than 50 µM; in data set [2] it was 14 µM. In data set [1], this compound yielded a pKa of 7.7.

Consider `CC(C)COc1noc2c1CNCC2.Cl`, for which the half-inhibitory concentration (IC50) in data set [3] is 49 µM; in data set [2], greater than 50 µM. In data set [1], this compound yielded a pKa of 7.7.

Consider `COc1noc2c1CNCC2.Cl`, for which the concentration for half-maximal inhibition (IC50) in data set [2] was determined as 45 µM. In addition, in data set [4], the pKa amounted to 7.5.

Compound `CCN1CCc2onc(OC)c2C1.Cl` had a pKa in data set [1] of 7. Moreover, the IC50 in data set [2] came to 15 µM.

In the case of `Cl.c1ccc(COc2noc3c2CNCC3)cc1`, the IC50 in data set [3] came out at 48 µM; in data set [2] it was 32 µM. This compound also showed a pKa in data set [1] of 7.5.

Consider `CCOc1noc2c1CNCC2.Cl`, for which the half-maximal inhibitory concentration (IC50) in data set [2] was 6 µM. In addition, the pKa in data set [4] is 7.6.

`CC(C)Oc1noc2c1CNCC2.Cl`: the results for the IC50 in data set [3] and in data set [2] were 11 µM and 3.5 µM, respectively. This compound also returned a pKa in data set [1] of 7.5.

In data set [1], `C#CCOc1noc2c1CNCC2.Cl` displayed a pKa of 7.6. The 50% inhibitory concentration (IC50) in data set [2] was 5.8 µM.

`C=C(Br)COc1noc2c1CNCC2.Cl`: the IC50 in data set [3] came out at 22 µM; in data set [2], 13 µM. For the same compound, the pKa in data set [1] is 7.6.

Consider `CCCOc1noc2c1CNCC2.Cl`, for which the half-maximal inhibitory concentration (IC50) in data set [3] was 35 µM; in data set [2], 10 µM. In data set [1], this compound displayed a pKa of 7.6.

Take `CCCCOc1noc2c1CNCC2.Cl`: the IC50 is greater than 50 µM in data set [3] and 15 µM in data set [2]. This compound also yielded a pKa in data set [1] of 7.6.

For the compound `CC#CCOc1noc2c1CNCC2.Cl`, the pKa in data set [1] was determined as 7.6. The 50% inhibitory concentration (IC50) in data set [2] worked out at 5.2 µM.

Consider `COc1noc2c1CN(Cc1ccccc1)CC2.Cl`, for which the half-inhibitory concentration (IC50) in data set [3] and in data set [2] was greater than 50 µM each time. In data set [1], this compound displayed a pKa of 6.1.

The compound `COC(=O)C1=CCCN(C)C1` [ARECOLINE] had a pKa in data set [1] of 7.8.

`COC(=O)C1=CCCNC1` [NORARECOLINE]: the pKa in data set [1] was found to be 8.7. Further, the IC50 in data set [2] was 30 µM.

The record behind these values is ChEMBL document CHEMBL1123456, “A novel class of conformationally restricted heterocyclic muscarinic agonists” (J Med Chem, 1986).
